Tests used:
[1] = system: Human immunodeficiency virus; assay: Antiviral activity against HIV infected in human CEM-SS cells; type: functional, organism-based; details: Human immunodeficiency virus 1, CEM-SS
[2] = system: Human immunodeficiency virus 1; assay: Antiviral activity against HIV1 3B assessed as inhibition of infection in HeLa P4/R5 cells expressing CD4 receptor and beta-gal incubated for 2 hrs followed by compound-wash out measured after 46 hrs by single round infection MAGI assay; type: functional, organism-based; details: Human immunodeficiency virus 1, 3B
Procedure, shortened: (§1)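 P4R5 MAGI cells (CD4 and coreceptor expressing) were seeded at 1.2 × 10⁴ cells/well about 18 h before infection. They were exposed for 2 h at 37 °C to cell-free HIV-1 with or without compound, then washed and cultured 46 h more. Infection was read by β-galactosidase reporter chemiluminescence as a percentage of untreated infection. EC₅₀ came from regression, with triplicate wells per concentration.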

[3] = system: Human immunodeficiency virus 1; assay: Antiviral activity against HIV1 BaL assessed as inhibition of infection in HeLa P4/R5 cells expressing CD4 receptor and beta-gal incubated for 2 hrs followed by compound-wash out measured after 46 hrs by single round infection MAGI assay; type: functional, organism-based; details: Human immunodeficiency virus 1, BaL; procedure, shortened: as §1
HeLa = assay: Cytotoxicity against human HeLa P4/R5 cells incubated for 2 hrs followed by compound-wash out measured after 46 hrs by MTT assay
[4] = system: Human immunodeficiency virus 1; assay: Ratio of lamivudine EC50 to compound EC50 for HIV1 by cell-based assay; type: functional
[5] = system: Human immunodeficiency virus 1; assay: Antiviral activity against HIV1 94US3393IN clade B clinical isolate infected in PHA-stimulated human PBMC assessed as inhibition of viral replication incubated for 6 hrs followed by compound-wash out measured after 6 days by liquid scintillation counting; type: functional, organism-based; details: Human immunodeficiency virus 1, 94US3393IN clade B
[6] = system: Human immunodeficiency virus 1; assay: Antiviral activity against HIV1 98USMSC5016 clade C clinical isolate infected in PHA-stimulated human PBMC assessed as inhibition of viral replication incubated for 6 hrs followed by compound-wash out measured after 6 days by liquid scintillation counting; type: functional, organism-based; details: Human immunodeficiency virus 1, 98USMSC5016 clade C
[7] = system: Human immunodeficiency virus 1; assay: Antiviral activity against NNTRI-resistant HIV1 A-17 clade B clinical isolate infected in PHA-stimulated human PBMC assessed as inhibition of viral replication incubated for 6 hrs followed by compound-wash out measured after 6 days by liquid scintillation counting; type: functional, organism-based; details: Human immunodeficiency virus 1, A-17 clade B
[8] = system: Human immunodeficiency virus 1; assay: Antiviral activity against NRTI-resistant HIV1 71361-1 clade B clinical isolate infected in PHA-stimulated human PBMC assessed as inhibition of viral replication incubated for 6 hrs followed by compound-wash out measured after 6 days by liquid scintillation counting; type: functional, organism-based; details: Human immunodeficiency virus 1, 71361-1 clade B
[9] = system: Human immunodeficiency virus 1; assay: Antiviral activity against multidrug-resistant HIV1 4755-5 clade B clinical isolate infected in PHA-stimulated human PBMC assessed as inhibition of viral replication incubated for 6 hrs followed by compound-wash out measured after 6 days by liquid scintillation counting; type: functional, organism-based; details: Human immunodeficiency virus 1, 4755-5 clade B
[10] = Cytotoxicity against PHA-stimulated human PBMC incubated for 6 hrs followed by compound-wash out measured after 6 days; type: cell-based
Procedure, shortened: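 PHA-P-stimulated PBMCs pooled from at least two normal donors were exposed to compound dilutions for 6 h. Cells were then washed by medium replacement and centrifugation (~200g, 10 min) and cultured 6 days or until peak RT activity. Cytotoxicity was monitored by MTS on the same plates used for antiviral testing, alongside drug-plus-medium control wells without cells.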

CCRF-CEM [11] = assay: Cellular uptake in human CCRF-CEM cells at 50 uM after 1 hr by HPLC analysis; type: ADME, cell-based
Procedure, shortened: (§2)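 CCRF-CEM cells were grown in serum-free RPMI to ~70–80% confluency (1 × 10⁶ cells/mL), then given medium containing 50 μM compound at 37 °C for 1–72 h. Pellets were washed in ice-cold PBS and extracted with methanol/chloroform/isopropanol (4:3:1), then filtered. Parent ester and products were tracked by analytical HPLC at 265 nm using a water/acetonitrile (0.1% TFA) gradient.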

CCRF-CEM [12] = assay: Drug metabolism in human CCRF-CEM cells assessed as compound hydrolysis at 50 uM after 1 hr by HPLC analysis; type: ADME, cell-based; procedure, shortened: as §2
CCRF-CEM [13] = assay: Drug metabolism in human CCRF-CEM cells assessed as compound hydrolysis at 50 uM after 1 hr by HPLC analysis
[14] = system: Human immunodeficiency virus 1; assay: Antiviral activity against HIV1 by cell-based assay; type: functional, organism-based

SMILES	EC50 [2]	EC50 [3]	EC50 (HeLa)	further results
CCSCCCCCCCCCCCC(=O)O	–	–	–	EC50 [1]: 9.4 µM
CCCCCCCCCCCCCC(=O)Nc1ccn([C@@H]2CS[C@H](COC(=O)CCCCCCCCCCCCC)O2)c(=O)n1	> 154 µM	135 µM	> 154 µM	–
[N-]=[N+]=NCCCCCCCCCCCC(=O)Nc1ccn([C@@H]2CS[C@H](COC(=O)CCCCCCCCCCCN=[N+]=[N-])O2)c(=O)n1	148 µM	72.6 µM	> 148 µM	–
[N-]=[N+]=NCCCCCCCCCCCC(=O)Nc1ccn([C@@H]2CS[C@H](CO)O2)c(=O)n1	29.4 µM	3.8 µM	> 221 µM	–
CCCCCCCCCCCCCC(=O)OC[C@@H]1O[C@H](n2ccc(N)nc2=O)CS1	0.5 µM	0.2 µM	> 228 µM	IC50 [5]: 0.0042 µM; IC90 [5]: 0.015 µM; IC50 [6]: 0.0019 µM; IC90 [6]: 0.0275 µM; IC50 [7]: 0.0028 µM; IC90 [7]: 0.0311 µM; IC50 [8]: 0.0433 µM; IC90 [8]: 0.253 µM; IC50 [9]: 5.09 µM; IC90 [9]: > 6.83 µM; CC50 [10]: > 6.83 µM; Drug uptake (CCRF-CEM [11]): Active; Drug metabolism (CCRF-CEM [12]): Active; Drug metabolism (CCRF-CEM [13]): Active
Nc1ccn([C@@H]2CS[C@H](CO)O2)c(=O)n1 [LAMIVUDINE]	–	–	> 437 µM	EC50 [14]: 80.3 µM; CC50 [10]: > 13.1 µM

Now from value to molecule, other results behind:

EC50 [2]	EC50 [3]	SMILES	EC50 (HeLa)	further results
10.9 µM	0.7 µM	CCCCCCCCCCCCCC(=O)Nc1ccn([C@@H]2CS[C@H](CO)O2)c(=O)n1	> 228 µM	Ratio EC50 [4]: 115
5.3 µM	0.4 µM	CCSCCCCCCCCCCCC(=O)Nc1ccn([C@@H]2CS[C@H](CO)O2)c(=O)n1	> 212 µM	–
0.9 µM	0.7 µM	[N-]=[N+]=NCCCCCCCCCCCC(=O)OC[C@@H]1O[C@H](n2ccc(N)nc2=O)CS1	> 221 µM	–
2.3 µM	0.2 µM	CCSCCCCCCCCCCCC(=O)OC[C@@H]1O[C@H](n2ccc(N)nc2=O)CS1	> 212 µM	–

From ChEMBL document CHEMBL2086298, “Synthesis and biological evaluation of fatty acyl ester derivatives of (-)-2',3'-dideoxy-3'-thiacytidine” (J Med Chem, 2012)
